Most compounds without a hit are left out; they make up all but 3.5% or so of the library.
RGS4 block – human RGS4 inhibition; HEK293 M3R/RGS4 inducible, Fluo-4 calcium flux; stronger effect = higher value; triggered by carbachol at its EC20; 0.45% of 310,000 active; P49798; B-score at 10 µM;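 active = B-score, a plate-corrected calcium signal, over three deviations above library mean, with baseline fluorescence within five deviations of library mean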;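 note: RGS4 expression induced by doxycycline in cells with stable M3 receptor; B-score is computed from the integrated fluorescence ratio over baseline after carbachol; higher B-score means a larger calcium signal and so more RGS4 inhibition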
Target sequence (P49798 whole entry, looked up): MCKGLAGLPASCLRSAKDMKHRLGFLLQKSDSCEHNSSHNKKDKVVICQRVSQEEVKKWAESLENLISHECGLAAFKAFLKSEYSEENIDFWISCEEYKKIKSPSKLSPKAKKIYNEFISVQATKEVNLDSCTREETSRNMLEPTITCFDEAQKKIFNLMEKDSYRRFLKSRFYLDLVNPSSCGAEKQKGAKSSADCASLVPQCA
MrgX1 PAM – allosterically activates human MrgX1 receptor signaling. AID 588675. Q96LB2. MrgX1-HEK293, Fluo-4 calcium flux, FDSS; stronger effect = higher value. 0.63% of 310,000 active. B-score at 10 µM;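 active = plate-corrected calcium response at least 3 library SD above typical, normal starting fluorescence, not activating the receptor alone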;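 note: compound read alongside a low EC10 to EC30 dose of BAM8-22 agonist; peak minus trough fluorescence over baseline measured at the second addition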
Target sequence (Q96LB2 whole entry, looked up): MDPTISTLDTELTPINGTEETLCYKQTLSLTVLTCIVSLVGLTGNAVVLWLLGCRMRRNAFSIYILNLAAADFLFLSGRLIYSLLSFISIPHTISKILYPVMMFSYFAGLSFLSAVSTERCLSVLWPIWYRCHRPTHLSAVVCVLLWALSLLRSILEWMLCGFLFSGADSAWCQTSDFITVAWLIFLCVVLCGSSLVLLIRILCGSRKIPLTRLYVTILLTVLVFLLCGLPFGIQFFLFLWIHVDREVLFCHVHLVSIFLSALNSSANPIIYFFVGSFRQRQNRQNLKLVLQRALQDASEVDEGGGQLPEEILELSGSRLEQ
MrgX1 ag – human MrgX1 receptor agonism, primary screen; Q96LB2; MrgX1-HEK293 cells, Fluo-4 calcium fluorescence, agonist mode; stronger effect = higher value; B-score at 10 µM; 0.44% of 310,000 active; AID 588627;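 active = calcium response B-score plate-corrected fluorescence ratio at least 3 library SD, with starting fluorescence B-score inside 5 SD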
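Assay system: stable human MrgX1 HEK293 cell line. Quantity: 15,000 cells per well. Schedule: cells plated overnight, dye loaded 0.5 h 37 °C, 0.5 h room temperature. Detection: Fluo-4 NW calcium-flux fluorescence, kinetic read. Read-out basis: peak-minus-minimum fluorescence over baseline, converted to B scores. Control set: positive and negative control wells on each plate.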
MrgX1 antag – blocks BAM8-22 activation of human MrgX1 receptor; 1.3% of 310,000 active; Q96LB2; AID 588676; MRGX1-HEK293 calcium flux, Fluo-4, BAM8-22 antagonism; stronger effect = lower value; B-score at 10 µM;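 active = calcium-response B-score plate-corrected more than 3 library SD below zero, starting fluorescence within 5 deviations, no agonist response on first addition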;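 note: peak minus trough fluorescence over baseline after final BAM8-22 challenge near maximal dose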
RGS4 pot – potentiators or activators of RGS4; AID 463111; HEK293 M3R/inducible RGS4, carbachol calcium flux Fluo4; stronger effect = lower value; B-score at 10 µM; 0.92% of 310,000 active;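 active = B-score of the integrated calcium signal more than 4 SD below the library mean, with starting fluorescence not abnormally high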;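 note: negative B-score means reduced calcium response which marks RGS4 activation or potentiation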
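Material: Inducible-RGS4 HEK293 cells carrying M3 receptor; also added: carbachol at ECmax as muscarinic agonist stimulus; incubation: compound preincubation 20 min at room temperature before agonist; signal: Fluo4-AM (2 µM) calcium-flux fluorescence, kinetic read; measure: integrated calcium ratio converted to B score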
MrgX1 antag conf – human MrgX1 receptor antagonism, re-confirmation screen; shares compounds with MrgX1 antag; MrgX1-HEK293, BAM8-22 calcium flux, Fluo-4; stronger effect = lower value; remaining BAM8-22 calcium response % of control (stronger effect = lower value), % at 10 µM; 19% of 2,300 active;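 active = remaining agonist calcium response no higher than 100% minus 3 SD of agonist-only control wells, with starting fluorescence near control levels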;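 note: agonist BAM8-22 given at a near maximal EC90 to ECmax level; peak minus minimum fluorescence divided by baseline after agonist addition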
HEK293 Ca flux – MrgX1 antagonist counter-screen hit in parental HEK293 cells | shares compounds with MrgX1 antag | Fluo-4 calcium fluorescence, FDSS | fluorescence ratio F(max-min)/F0 at 10 µM | 2% of 4,000 active;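 active = duplicate-averaged calcium fluorescence ratio at least three times the standard deviation of buffer wells, a nonspecific response in parental cells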
HEK293 Ca counter – MrgX1 allosteric activator counter-screen hit in parental HEK293 cells. fluorescence ratio F(max-min)/F0 at 10 µM. 0.4% of 4,000 active. parental HEK293 calcium flux, Fluo-4 fluorescence ratio; stronger effect = higher value. shares compounds with MrgX1 antag;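 active = calcium fluorescence ratio, averaged over duplicates, at least 3 SD of the buffer-well ratio, meaning a nonspecific response in receptor-free cells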;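 note: untransfected parental HEK293 lacking MrgX1 used as counterscreen for MrgX1 allosteric activators; fluorescence change taken during the second addition on a kinetic imager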
HEK293 Ca cntr2 – MrgX1 activator counter-screen hit in parental HEK293 cells; shares compounds with MrgX1 antag; Fluo-4 calcium fluorescence (FDSS); stronger effect = higher value; fluorescence ratio F(max-min)/F0 at 10 µM; 8.7% of 4,000 active;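 active = calcium fluorescence ratio at least three times the spread of buffer wells, meaning a non-specific response in parental cells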
Hits are given with their value; 0 = inactive; - = no result given.

SMILES | RGS4 block | MrgX1 PAM | MrgX1 ag | MrgX1 antag | RGS4 pot | MrgX1 antag conf | HEK293 Ca flux | HEK293 Ca counter | HEK293 Ca cntr2
Cc1cccc(C(=O)OCc2cncs2)c1 | 0 | 0 | 0 | 0 | 0 | - | - | - | -
COC(=O)CCC(=O)Nc1cccc(Cl)c1 | 0 | 0 | 0 | -5.4 | 0 | 84% | 0 | 0 | 0
CCOC(=O)CSc1[nH]c2cc(OC)ccc2c1[N+](=O)[O-] | 0 | 0 | 0 | 0 | 0 | - | - | - | -
Cc1ccc2nsnc2c1NC(=O)COc1ccccc1F | 0 | 0 | 0 | -6.1 | 0 | 84% | 0 | 0 | 0
Cc1nnc(C)n1/N=C/c1cccnc1 | 0 | 0 | 0 | -7.1 | 0 | 0 | 0 | 0 | 0
CCn1cc([N+](=O)[O-])c(C(=O)Nc2nc(-c3ccc(C)cc3)c(C)s2)n1 | 0 | 0 | 0 | -10 | 0 | 0 | 0 | 0 | 0
CC(C)Oc1ccc(C(=O)Nc2nnc(SCC(=O)N3CCOCC3)s2)cc1 | 0 | 0 | 0 | -4.9 | 0 | 0 | 0 | 0 | 0
CCc1ccc(-c2nc(CS(=O)CC(=O)O)c(C)o2)cc1 (stereo not given) | 0 | 0 | 0 | 0 | 0 | - | - | - | -
CCOC(=O)C1CCCN(S(=O)(=O)CCNC(=O)c2ccc(F)cc2)C1 (stereo not given) | 0 | 0 | 0 | 0 | 0 | - | - | - | -
Cc1c(CCO)c(=O)[nH]n1S(=O)(=O)c1ccc(Cl)cc1Cl | 0 | 0 | 0 | 0 | 0 | - | - | - | -
CCC(=O)Nc1ccccc1C(=O)OCC(=O)c1ccc2ccccc2c1 | 0 | 0 | 0 | -6.3 | 0 | 0 | 0 | 0 | 0
Cc1ccc(C#N)c(SCC(=O)Nc2nccs2)n1 | 0 | 0 | 0 | 0 | 0 | - | - | - | -
CCCNC(=O)N1CCC(C(=O)c2cccc(F)c2)CC1 | 0 | 0 | 0 | -4.9 | 0 | 0 | 0 | 0 | 0
COc1cccc2cc(C(=O)C3=C(O)C(=O)N(c4cc(C)on4)C3c3cccs3)oc12 (stereo not given) | 0 | 0 | 0 | -5.1 | 0 | 0 | 0 | 0 | 0
O=C(c1c[nH]c2ccccc12)C(Cl)c1ccccc1 (stereo not given) | 0 | 0 | 0 | 0 | 0 | - | - | - | -
CCOc1ccc(N(CC(=O)N/N=C/c2cccnc2)S(C)(=O)=O)cc1 | 0 | 0 | 0 | 0 | 0 | - | - | - | -
COc1ccc(S(=O)(=O)n2ccc(C(C)Oc3ccc(-c4ccccc4)c(F)c3)n2)cc1 (stereo not given) | 0 | 0 | 0 | -6.63 | 0 | 0 | 0 | 0 | 0
CC(CNC(=O)c1ccc(NC2=NC3CS(=O)(=O)CC3S2)cc1)c1ccccc1 (stereo not given) | 0 | 0 | 0 | -5.16 | 0 | 0 | 0 | 0 | 0
O=C(OCC(=O)N1CCCc2ccccc21)c1cc(S(=O)(=O)N2CCOCC2)ccc1Cl | 0 | 0 | 0 | -4.5 | 0 | 0 | 0 | 0 | 0
C/C(=N\OC(=O)c1ccc(F)cc1)c1ccc(F)c(F)c1 | 0 | 0 | 0 | 0 | 0 | - | - | - | -
CCOc1ccc(-c2nnn(CC(=O)N3CCCC3)n2)cc1OCC | 0 | 0 | 0 | 0 | 0 | - | - | - | -
CCOC(=O)[C@@H]1[C@H]2COc3ccc(Br)cc3[C@H]2N2C(=O)N(c3ccc(F)cc3)C(=O)[C@]12C | 0 | 0 | 0 | 0 | 0 | - | - | - | -
CCOC(=O)c1c(NC(=O)Cn2cnc([N+](=O)[O-])n2)sc2c1CCC(C)C2 (stereo not given) | 0 | 0 | 0 | 0 | 0 | - | - | - | -
Cc1csc(NC(=O)c2nc3nc(C)cc(C)n3n2)n1 | 0 | 0 | 0 | -5.4 | 0 | 0 | 0 | 0 | 0
O=C(NNC(=S)NC(=O)c1cccs1)c1ccc(O)cc1 | 0 | 0 | 0 | 0 | 0 | - | - | - | -

Screens deposited in PubChem BioAssay by Johns Hopkins Ion Channel Center.
